Data published in ChEMBL document CHEMBL1133105, “Antimalarial, antitrypanosomal, and antileishmanial activities and cytotoxicity of bis(9-amino-6-chloro-2-methoxyacridines): influence of the linker” (J Med Chem, 2000).

system: Leishmania infantum; test: Percentage of activity against Leishmania infantum at 1.56 uM; format: functional; details: not given
Procedure, shortened: (§1)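 Starch-stimulated mouse peritoneal macrophages, 30 000/well, infected after 24 h with spleen-derived L. infantum amastigotes (10:1) together with 2-fold drug dilutions (12.5–1.56 µM). Incubated 7 days at 37 °C, 5% CO2. Wright-stained slides scored microscopically as % reduction of total parasite load or of infected macrophages. Uninfected treated cultures judged microscopically for macrophage toxicity.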

SMILES | Antileishmanial activity (% reduction of parasite load)
COc1ccc2nc3cc(Cl)ccc3c(NCCCN(CCCNc3c4ccc(Cl)cc4nc4ccc(OC)cc34)C(=O)C(COC(C)=O)NC(=O)OC(C)(C)C)c2c1 (centres undefined) | 0%
COc1ccc2nc3cc(Cl)ccc3c(NCCCN(CCCNc3c4ccc(Cl)cc4nc4ccc(OC)cc34)C(=O)C(CO)NC(=O)OC(C)(C)C)c2c1 (centres undefined) | 0%

system: MRC5; test: Cytotoxicity on MRC-5 cells at 3.13 uM; format: functional; details: Homo sapiens
Procedure, shortened: (§2)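 MRC-5 human diploid embryonic lung cells seeded at 5 000/well, washed after 24 h, then given 2-fold drug dilutions (25, 12.5, 6.25, 3.13 µM) in RPMI + 5% FCS, final DMSO below 0.5%. Incubated 7 days at 37 °C, 5% CO2. MTT colorimetric read-out, scored as % reduction of absorbance at 540 nm versus untreated controls.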

SMILES | cytotoxicity at 3.13 µM
COc1ccc2nc3cc(Cl)ccc3c(NCCCN(CCCNc3c4ccc(Cl)cc4nc4ccc(OC)cc34)C(=O)C(COC(C)=O)NC(=O)OC(C)(C)C)c2c1 (centres undefined) | 20%
COc1ccc2nc3cc(Cl)ccc3c(NCCCN(CCCNc3c4ccc(Cl)cc4nc4ccc(OC)cc34)C(=O)C(CO)NC(=O)OC(C)(C)C)c2c1 (centres undefined) | 0%

system: Trypanosoma cruzi; test: Percentage of activity against Trypanosoma cruzi at 3.13 uM; format: functional; details: not given
Procedure, shortened: (§3)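 Mouse peritoneal macrophages, 30 000/well, infected after 24 h with about 100 000 T. cruzi trypomastigotes per well plus 2-fold drug dilutions (12.5–1.56 µM). Incubated 4 days at 37 °C, 5% CO2. Methanol-fixed, Giemsa-stained and scored microscopically as % reduction of total parasite load (free trypomastigotes plus intracellular amastigotes) versus untreated controls.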

SMILES | Reduction of T. cruzi parasite load
COc1ccc2nc3cc(Cl)ccc3c(NCCCN(CCCNc3c4ccc(Cl)cc4nc4ccc(OC)cc34)C(=O)C(COC(C)=O)NC(=O)OC(C)(C)C)c2c1 (centres undefined) | 0%
COc1ccc2nc3cc(Cl)ccc3c(NCCCN(CCCNc3c4ccc(Cl)cc4nc4ccc(OC)cc34)C(=O)C(CO)NC(=O)OC(C)(C)C)c2c1 (centres undefined) | 0%

system: Leishmania infantum; test: Percentage of activity against Leishmania infantum at 3.13 uM; format: functional; details: not given; procedure, shortened: as §1

SMILES | Percent antileishmanial activity (reduction of parasite load)
COc1ccc2nc3cc(Cl)ccc3c(NCCCN(CCCNc3c4ccc(Cl)cc4nc4ccc(OC)cc34)C(=O)C(COC(C)=O)NC(=O)OC(C)(C)C)c2c1 (centres undefined) | 60%
COc1ccc2nc3cc(Cl)ccc3c(NCCCN(CCCNc3c4ccc(Cl)cc4nc4ccc(OC)cc34)C(=O)C(CO)NC(=O)OC(C)(C)C)c2c1 (centres undefined) | 0%

system: Trypanosoma brucei; test: Percentage of activity against Trypanosoma brucei at 3.13 uM; format: functional; details: not given
Procedure, shortened: (§4)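 Bloodstream-form T. brucei in HMI-9 medium, 10 000 parasites/well, exposed to 12.5, 6.25, 3.13 and 1.56 µM drug for 4 days. Read-out is % inhibition of parasite multiplication. Macrophage toxicity judged on mouse primary peritoneal macrophages.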

SMILES | Parasite growth inhibition
COc1ccc2nc3cc(Cl)ccc3c(NCCCN(CCCNc3c4ccc(Cl)cc4nc4ccc(OC)cc34)C(=O)C(COC(C)=O)NC(=O)OC(C)(C)C)c2c1 (centres undefined) | 100%
COc1ccc2nc3cc(Cl)ccc3c(NCCCN(CCCNc3c4ccc(Cl)cc4nc4ccc(OC)cc34)C(=O)C(CO)NC(=O)OC(C)(C)C)c2c1 (centres undefined) | 100%

system: Trypanosoma brucei; test: Percentage of activity against Trypanosoma brucei at 6.25 uM; format: functional; details: not given; procedure, shortened: as §4

SMILES | Inhibition of parasite multiplication
COc1ccc2nc3cc(Cl)ccc3c(NCCCN(CCCNc3c4ccc(Cl)cc4nc4ccc(OC)cc34)C(=O)C(COC(C)=O)NC(=O)OC(C)(C)C)c2c1 (centres undefined) | 100%
COc1ccc2nc3cc(Cl)ccc3c(NCCCN(CCCNc3c4ccc(Cl)cc4nc4ccc(OC)cc34)C(=O)C(CO)NC(=O)OC(C)(C)C)c2c1 (centres undefined) | 100%

system: Trypanosoma cruzi; test: Percentage of activity against Trypanosoma cruzi at 12.5 uM; format: functional; details: not given; procedure, shortened: as §3

SMILES | T. cruzi parasite load reduction
COc1ccc2nc3cc(Cl)ccc3c(NCCCN(CCCNc3c4ccc(Cl)cc4nc4ccc(OC)cc34)C(=O)C(COC(C)=O)NC(=O)OC(C)(C)C)c2c1 (centres undefined) | 70%
COc1ccc2nc3cc(Cl)ccc3c(NCCCN(CCCNc3c4ccc(Cl)cc4nc4ccc(OC)cc34)C(=O)C(CO)NC(=O)OC(C)(C)C)c2c1 (centres undefined) | 80%

system: Trypanosoma cruzi; test: Percentage of activity against Trypanosoma cruzi at 1.56 uM; format: functional; details: not given; procedure, shortened: as §3

SMILES | Parasite load reduction
COc1ccc2nc3cc(Cl)ccc3c(NCCCN(CCCNc3c4ccc(Cl)cc4nc4ccc(OC)cc34)C(=O)C(COC(C)=O)NC(=O)OC(C)(C)C)c2c1 (centres undefined) | 0%
COc1ccc2nc3cc(Cl)ccc3c(NCCCN(CCCNc3c4ccc(Cl)cc4nc4ccc(OC)cc34)C(=O)C(CO)NC(=O)OC(C)(C)C)c2c1 (centres undefined) | 0%

system: Plasmodium falciparum; test: In vitro sensitivity for Plasmodium falciparum FcB1R; format: functional, organism-based; details: not given
Procedure, shortened: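 Asynchronous P. falciparum cultures in human erythrocytes (0.5% parasitemia, 1% haematocrit) exposed to serially diluted drug for 24 h at 37 °C. [3H]hypoxanthine (0.5 µCi/well) then added for a further 24 h. Uptake compared with drug-free controls on the same plate. IC50 taken from the concentration–response curve, averaged over independent experiments. DMSO ≤0.1%.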

SMILES | IC50
COc1ccc2nc3cc(Cl)ccc3c(NCCCN(CCCNc3c4ccc(Cl)cc4nc4ccc(OC)cc34)C(=O)C(COC(C)=O)NC(=O)OC(C)(C)C)c2c1 (centres undefined) | 0.063 µM
COc1ccc2nc3cc(Cl)ccc3c(NCCCN(CCCNc3c4ccc(Cl)cc4nc4ccc(OC)cc34)C(=O)C(CO)NC(=O)OC(C)(C)C)c2c1 (centres undefined) | 0.247 µM

system: MRC5; test: Cytotoxicity on MRC-5 cells at 12.5 uM; format: functional; details: Homo sapiens; procedure, shortened: as §2

SMILES | cytotoxicity at 12.5 µM
COc1ccc2nc3cc(Cl)ccc3c(NCCCN(CCCNc3c4ccc(Cl)cc4nc4ccc(OC)cc34)C(=O)C(COC(C)=O)NC(=O)OC(C)(C)C)c2c1 (centres undefined) | 90%
COc1ccc2nc3cc(Cl)ccc3c(NCCCN(CCCNc3c4ccc(Cl)cc4nc4ccc(OC)cc34)C(=O)C(CO)NC(=O)OC(C)(C)C)c2c1 (centres undefined) | 0%

system: Leishmania infantum; test: Percentage of activity against Leishmania infantum 6.25 uM; format: functional; details: not given; procedure, shortened: as §1

SMILES | Antileishmanial activity (% reduction of parasite load)
COc1ccc2nc3cc(Cl)ccc3c(NCCCN(CCCNc3c4ccc(Cl)cc4nc4ccc(OC)cc34)C(=O)C(COC(C)=O)NC(=O)OC(C)(C)C)c2c1 (centres undefined) | 80%
COc1ccc2nc3cc(Cl)ccc3c(NCCCN(CCCNc3c4ccc(Cl)cc4nc4ccc(OC)cc34)C(=O)C(CO)NC(=O)OC(C)(C)C)c2c1 (centres undefined) | 0%

system: MRC5; test: Cytotoxicity on MRC-5 cells at 25 uM; format: functional; details: Homo sapiens; procedure, shortened: as §2

SMILES | cytotoxicity at 25 µM
COc1ccc2nc3cc(Cl)ccc3c(NCCCN(CCCNc3c4ccc(Cl)cc4nc4ccc(OC)cc34)C(=O)C(COC(C)=O)NC(=O)OC(C)(C)C)c2c1 (centres undefined) | 100%
COc1ccc2nc3cc(Cl)ccc3c(NCCCN(CCCNc3c4ccc(Cl)cc4nc4ccc(OC)cc34)C(=O)C(CO)NC(=O)OC(C)(C)C)c2c1 (centres undefined) | 0%

system: Trypanosoma brucei; test: Percentage of activity against Trypanosoma brucei at 12.5 uM; format: functional; details: not given; procedure, shortened: as §4

SMILES | Inhibition of parasite multiplication
COc1ccc2nc3cc(Cl)ccc3c(NCCCN(CCCNc3c4ccc(Cl)cc4nc4ccc(OC)cc34)C(=O)C(COC(C)=O)NC(=O)OC(C)(C)C)c2c1 (centres undefined) | 100%
COc1ccc2nc3cc(Cl)ccc3c(NCCCN(CCCNc3c4ccc(Cl)cc4nc4ccc(OC)cc34)C(=O)C(CO)NC(=O)OC(C)(C)C)c2c1 (centres undefined) | 100%

system: MRC5; test: Cytotoxicity on MRC-5 cells at 6.25 uM; format: functional; details: Homo sapiens; procedure, shortened: as §2

SMILES | cytotoxicity at 6.25 µM
COc1ccc2nc3cc(Cl)ccc3c(NCCCN(CCCNc3c4ccc(Cl)cc4nc4ccc(OC)cc34)C(=O)C(COC(C)=O)NC(=O)OC(C)(C)C)c2c1 (centres undefined) | 40%
COc1ccc2nc3cc(Cl)ccc3c(NCCCN(CCCNc3c4ccc(Cl)cc4nc4ccc(OC)cc34)C(=O)C(CO)NC(=O)OC(C)(C)C)c2c1 (centres undefined) | 0%

system: Trypanosoma brucei; test: Percentage of activity against Trypanosoma brucei at 1.56 uM; format: functional; details: not given; procedure, shortened: as §4

SMILES | Percent inhibition of parasite multiplication
COc1ccc2nc3cc(Cl)ccc3c(NCCCN(CCCNc3c4ccc(Cl)cc4nc4ccc(OC)cc34)C(=O)C(COC(C)=O)NC(=O)OC(C)(C)C)c2c1 (centres undefined) | 100%
COc1ccc2nc3cc(Cl)ccc3c(NCCCN(CCCNc3c4ccc(Cl)cc4nc4ccc(OC)cc34)C(=O)C(CO)NC(=O)OC(C)(C)C)c2c1 (centres undefined) | 100%

system: Leishmania infantum; test: In Vitro evaluation for the percentage of activity towards Leishmania infantum at 12.5 uM Concentration; format: functional; details: not given; procedure, shortened: as §1

SMILES | Percent inhibition of Leishmania infantum
COc1ccc2nc3cc(Cl)ccc3c(NCCCN(CCCNc3c4ccc(Cl)cc4nc4ccc(OC)cc34)C(=O)C(COC(C)=O)NC(=O)OC(C)(C)C)c2c1 (centres undefined) | 90%
COc1ccc2nc3cc(Cl)ccc3c(NCCCN(CCCNc3c4ccc(Cl)cc4nc4ccc(OC)cc34)C(=O)C(CO)NC(=O)OC(C)(C)C)c2c1 (centres undefined) | 40%

system: Trypanosoma cruzi; test: Percentage of activity against Trypanosoma cruzi at 6.25 uM Concentration; format: functional; details: not given; procedure, shortened: as §3

SMILES | Reduction of T. cruzi parasite load
COc1ccc2nc3cc(Cl)ccc3c(NCCCN(CCCNc3c4ccc(Cl)cc4nc4ccc(OC)cc34)C(=O)C(COC(C)=O)NC(=O)OC(C)(C)C)c2c1 (centres undefined) | 40%
COc1ccc2nc3cc(Cl)ccc3c(NCCCN(CCCNc3c4ccc(Cl)cc4nc4ccc(OC)cc34)C(=O)C(CO)NC(=O)OC(C)(C)C)c2c1 (centres undefined) | 20%
